The nature of series [1]: Permeability from apical to basolateral side of human Caco2 cells at 3 uM. It is filed as ADME, cell-based. The settings on record: Caco-2, read-out: permeability. In a few lines:
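Caco-2 monolayers: apical-to-basolateral permeability was measured at pH 6.5 and reported in nm/s.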
(Caco-2 monolayers are a common model of the intestinal barrier.)

Series [2] can be described thus: Half life in dog liver microsomes at 0.5 uM at pH 7.4 in presence of NADPH. The class given is ADME, Canis lupus familiaris, Microsome. The method in brief:
(§1)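 Liver microsomal stability was measured with 0.5 µM compound and 1.0 mg/mL microsomal protein, in 1.0 mM NADPH, 100 mM NaPi and 5.0 mM MgCl₂, at pH 7.4 and 37 °C. Half-life was determined.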

The nature of series [3]: Half life in mouse liver microsomes at 0.5 uM at pH 7.4 in presence of NADPH. The class given is ADME, Microsome. In a few lines:
as §1
For orientation: Liver microsomes are a subcellular fraction often used to study metabolism.

Series [4] can be described thus: Half life in cynomolgus monkey liver microsomes at 0.5 uM at pH 7.4 in presence of NADPH. It is filed as ADME, Macaca fascicularis, Microsome. The method in brief: as §1
Series [5] in a line: Half life in rat liver microsomes at 0.5 uM at pH 7.4 in presence of NADPH. It is filed as ADME, Microsome. In a few lines: as §1
Series [6] in a line: Half life in human liver microsomes at 0.5 uM at pH 7.4 in presence of NADPH. The class given is ADME, Microsome. In a few lines:
as §1

With `NC(=O)N1CC2CC(C1)CN(C(=O)CN1CCC[C@H](NS(=O)(=O)c3ccc4cc(Cl)ccc4c3)C1=O)C2`, the Papp A→B at 3 µM in series [1] was below 1.5 ×10⁻⁶ cm/s.

For `O=C(CN1CCC[C@H](NS(=O)(=O)c2ccc3cc(Cl)ccc3c2)C1=O)N1CC2CC(C1)CN(C(=O)C1CCNCC1)C2`, the Papp A→B at 3 µM in series [1] was below 1.5 ×10⁻⁶ cm/s.

A word on the half-life: it is how long it takes for the measured level to halve. Turning to `CC(=O)N1CC2CC(C1)CN(C(=O)CN1CCC[C@H](NS(=O)(=O)c3ccc4cc(Cl)ccc4c3)C1=O)C2`, the half-life at 0.5 µM in series [2], in series [3], in series [4], in series [5] and in series [6] was below 2 min each time. Besides, the Papp A→B at 3 µM in series [1] stood at 7.3 ×10⁻⁶ cm/s.

For the compound `NC(=O)C(=O)N1CC2CC(CN(C(=O)CN3CCC[C@H](NS(=O)(=O)c4ccc5cc(Cl)ccc5c4)C3=O)C2)C1`, the Papp A→B at 3 µM in series [1] was below 1.5 ×10⁻⁶ cm/s.

Consider `CS(=O)(=O)N1CC2CC(CN(C(=O)CN3CCC[C@H](NS(=O)(=O)c4ccc5cc(Cl)ccc5c4)C3=O)C2)C1`, for which, in series [1], the Papp A→B at 3 µM was below 1.5 ×10⁻⁶ cm/s.

Take `Nc1[nH]ncc1C(=O)N1CC2CC(CN(C(=O)CN3CCC[C@H](NS(=O)(=O)c4ccc5cc(Cl)ccc5c4)C3=O)C2)C1`: in series [1], the Papp A→B at 3 µM was below 1.5 ×10⁻⁶ cm/s.

Take `O=C(CN1CCC[C@H](NS(=O)(=O)c2ccc3cc(Cl)ccc3c2)C1=O)N1C[C@@H]2C[C@H](C1)c1cccc(=O)n1C2`: the half-life at 0.5 µM in series [2], in series [3], in series [4], in series [5] and in series [6] was below 2 min each time. Moreover, the Papp A→B at 3 µM in series [1] was found to be 2.5 ×10⁻⁶ cm/s.

`O=C(CN1CCC[C@H](NS(=O)(=O)c2ccc3cc(Cl)ccc3c2)C1=O)N1CC2CNCC(C2)C1`: the Papp A→B at 3 µM in series [1] is below 1.5 ×10⁻⁶ cm/s.
